Results pooled from the literature.
Protocols differ between the studies behind these lines. pIC50: −log10 of the molar value.
KCNH2: Voltage-gated inwardly rectifying potassium channel KCNH2 (KCNH2, Homo sapiens, UniProt Q12809)

SMILES | target or system | test | system | conditions | quantity | result
CCOC(=O)C1=C(CN2CCC[C@@H]2C(=O)Nc2ccc(B(O)O)cc2)NC(c2nccs2)=N[C@H]1c1ccc(F)cc1Br | KCNH2 | ion current, inhibitor, patch clamp | HEK293 | 100 µM, pH 7.4 | inhibition | 94.8%
CC(C)n1cc(C#N)c2cc(-n3cc(C(=O)O)cn3)ccc21 |  |  | human, plasma | oral, 50 mg, single dose, fasted, healthy volunteers | Tmax | 2.75 h
CN1C[C@H](COc2nccc3c(NCc4ccco4)cc(Cl)nc23)OC1=O | KCNH2 | ion current, inhibitor | HEK293 | 3 µM | inhibition | 7%
CC(=O)N1CCC(C(=O)N2CCN3C(=O)c4cc(-c5ccccc5)ccc4NC(=O)C3C2)CC1 (stereo not shown) | KCNH2 | ion current, inhibitor, patch clamp | HEK293 | 1 µM | inhibition | 5.6%
N[C@H]1C(O)O[C@H](CO)[C@@H](O)[C@@H]1O (stereo partly shown) | Caco-2 | cell growth or viability, CCK-8 |  | 20 mM | viability | 101%
COc1cc(N)c(Cl)cc1C(=O)NC1CCN(CCCOc2ccc(F)cc2)CC1OC (stereo not shown) | KCNH2 | ion current, inhibitor, patch clamp | HEK293 | 1 nM, pH 7.4 | inhibition | 8.73%
O=C(COc1ccc(Cl)cc1)NC12CC(c3nnc([C@H]4C[C@@H](OC(F)(F)F)C4)o3)(C1)C2 |  |  | human, plasma | oral, 45 mg, multiple doses, once daily, steady state, healthy volunteers | Tmax | 4.03 h
COc1cccc(OC)c1-c1cc(C(=O)NC2(C(=O)O)C3CC4CC(C3)CC2C4)nn1-c1ccc(C(=O)N(C)CCCN(C)CCCN(C)C(=O)CN2CCN(CC(=O)[O-])CCN(CC(=O)[O-])CCN(CC(=O)[O-])CC2)cc1C(C)C.[177Lu+3] (stereo not shown) | HT-29 |  | bone | 4 h, tumour-bearing | tracer uptake | 1.8 %ID/g
Cn1c(=O)c2[nH]cnc2n(C)c1=O |  |  | male Sprague-Dawley rat, plasma | intravenous, 22.5 mg/kg | MRT(0-t) | 2.61 h
COc1ccc2c(c1)CN(C(=O)CCN1CCC(Cc3ccccc3)CC1)CC[S@@+]2[O-] |  |  | male human, plasma | intravenous, 0.4 mg/kg, healthy volunteers | Tmax | 0 h
COc1nc(-c2cccc(-c3ccccc3)c2C)ccc1CNCCNC(=O)CCCCCCCCCCC(=O)N1CCN(CCNC(=O)c2cc3c(=O)n4cccc(C)c4nc3n(CCc3cccs3)c2=N)CC1 |  |  | male Sprague-Dawley rat, plasma | intraperitoneal, 4 mg/kg | MRT(0-t) | 7.1 h
COc1cc(N)c(Cl)cc1C(=O)NC1CCN(CCCOc2ccc(F)cc2)CC1OC (stereo not shown) | KCNH2 | ion current, inhibitor, patch clamp | HEK293 | 50 nM | inhibition | 60.7%
CC(C)NC(=O)COc1cccc(-c2nc(Nc3ccc4[nH]ncc4c3)c3ccccc3n2)c1 | Bile salt export pump (ABCB11, Homo sapiens, UniProt O95342) | transporter uptake, inhibitor, radiometric |  |  | pIC50 | < 6.00
C[C@H]1Oc2cc(cnc2N)-c2c(nn(C)c2C#N)CN(C)C(=O)c2ccc(F)cc21 |  |  | male Sprague-Dawley rat, plasma | oral, 5 mg/kg, single dose | MRT(0-inf) | 8.14 h
CCn1c(=O)c(-c2cc[nH]n2)cc2c(C)nc(N)nc21 | RD | cell growth or viability, MTT |  |  | CC50 | 6.53 µM
CC(C)n1ncc2c(C(=O)NCC3(C)CNC3)cc(C3CC3)nc21 | RD | cell growth or viability, neutral red |  | 0.33 µM | viability | 98.1%
